Experimental findings from ChEMBL document CHEMBL1132285, “The presence of substituents on the aryl moiety of the aryl phosphoramidate derivative of d4T enhances anti-HIV efficacy in cell culture: A structure-activity relationship” (J Med Chem, 1999) are described below.

As usually defined, the EC50 is the midpoint of the concentration-response curve. A high value points to lower potency in that assay.

Assay [1] has as its system CCRF-CEM. Nature of the assay: In vitro effective compound concentration required to protect CEM/TK cells against the cytopathogenicity of HIV-2. The following applies: Homo sapiens. On the technique in general: Cytopathic effects are the visible damage that an infection or toxin causes in cultured cells.
Assay [2] relates to CCRF-CEM. Briefly: In vitro effective compound concentration required to protect CEM/O cells against the cytopathogenicity of HIV-1. It is filed as functional, cell-based. The following applies: Homo sapiens. The gist of the method:
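CEM/0 cells at 250 000 cells/mL were infected with HIV-1 (~20 CCID50/mL) or HIV-2 strain ROD (~100 CCID50/mL), then mixed 1:1 with compound dilutions. After 4 days at 37 °C, giant cell formation was scored. EC50 is the concentration inhibiting HIV-induced giant cell formation by 50%. Values are means of 2–4 independent experiments.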

Consider `Cc1cn([C@H]2C=C[C@@H](CO)O2)c(=O)[nH]c1=O` [STAVUDINE], for which the values for the EC50 in the assay with CCRF-CEM [1] and in the assay on CCRF-CEM [2] were 33 µM and 0.651 µM, respectively.
